Results from ChEMBL document CHEMBL3297729, “Design, synthesis and biological activity of piperlongumine derivatives as selective anticancer agents” (Eur J Med Chem, 2014).
Activity calls are given as the source filed them. The rule behind the calls is not given here.

Tests used:
[1] = test system: A549; assay: Cytotoxicity against human A549 cells after 72 hrs by MTT assay; assay type: functional, cell-based; conditions: A549, 72 h
In short: (§1)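 MTT assay. Cells seeded at 5 × 10^3/well and grown 24 h at 37 °C in humidified 5% CO2. Compounds added at a range of concentrations in triplicate wells, with 0.1% DMSO as control, for 72 h. MTT (5 mg/mL solution) added for a further 4 h. Formazan dissolved in DMSO and absorbance read at 570 nm. IC50 derived by the Logit method.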

[2] = test system: HCT-116; assay: Cytotoxicity against human HCT116 cells after 72 hrs by MTT assay; assay type: functional, cell-based; conditions: HCT-116, 72 h; in short: as §1
[3] = Cytotoxicity against human ZR75-30 cells after 72 hrs by MTT assay; assay type: functional, cell-based; conditions: ZR-75-30, 72 h; in short: as §1
[4] = test system: MRC5; assay: Cytotoxicity against human MRC5 cells after 72 hrs by MTT assay; assay type: cell-based; conditions: MRC5, 72 h; in short: as §1
[5] = test system: MDA-MB-231; assay: Cytotoxicity against human MDA-MB-231 cells after 72 hrs by MTT assay; assay type: functional, cell-based; conditions: MDA-MB-231, 72 h; in short: as §1
[6] = Cytotoxicity against human Hep3B cells after 72 hrs by MTT assay; assay type: functional, cell-based, Hep 3B2; in short: as §1
[7] = test system: WI-38; assay: Cytotoxicity against human WI38 cells after 72 hrs by MTT assay; assay type: cell-based; conditions: WI-38, 72 h; in short: as §1
[8] = Selectivity ratio of IC50 for human MRC5 cells to IC50 for human HCT116 cells; assay type: ADME, cell-based, HCT-116; conditions: MRC5 cells versus HCT116 cells, read-out: Ratio IC50
[9] = Selectivity ratio of IC50 for human MRC5 cells to IC50 for human ZR75-30 cells; assay type: ADME, cell-based; conditions: MRC5 cells versus ZR75-30 cells, read-out: Ratio IC50
[10] = Selectivity ratio of IC50 for human MRC5 cells to IC50 for human MDA-MB-231 cells; assay type: ADME, cell-based; conditions: MRC5 cells versus MDA-MB-231 cells, read-out: Ratio IC50
[11] = test system: A549; assay: Increase of ROS level in human A549 cells at 10 uM after 1 hr by fluorescence microscopic analysis; assay type: functional, cell-based
In short: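 Cells treated with compound or DMSO for 1 h, then loaded with 10 μM DCFH-DA for 30 min at 37 °C. Washed twice with PBS and imaged at once by fluorescence microscopy. Mean fluorescence compared with control.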

[12] = test system: A549; assay: Antitumor activity against human A549 cells xenografted in BALB/C nude mouse assessed as inhibition of tumor growth at 2 mg/kg, ip administered for 14 days; assay type: functional; conditions: 336 h, route intraperitoneal
[13] = test system: Mus musculus; assay: Toxicity in human A549 cells xenografted BALB/C nude mouse assessed as reduction of body weight at 2 mg/kg, ip administered for 14 days; assay type: organism-based; set-up: dose 2 mg/kg, route intraperitoneal; conditions: in vivo, 336 h
In short: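 Male BALB/C nude mice (18–20 g) implanted sc in the right axilla with A549 cells. Dosing began at tumor volume about 100–300 mm3 (day 17): 2 mg/kg ip daily for 14 days, in normal saline with tween-80 as solubilizer. Six mice per treatment group, eight controls. Caliper tumor volume (1/2·a·b²) and body weight recorded every 4 days. Sacrifice on days 30–33 and tumors excised.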

| Compound | IC50 [1] | IC50 [2] | IC50 [3] | IC50 [4] | IC50 [5] | IC50 [6] | IC50 [7] | selectivity ratio [8] | selectivity ratio [9] | selectivity ratio [10] | Activity [11] | inhibition in vivo at 2 mg/kg [12] | Activity [13] |
| --- | --- | --- | --- | --- | --- | --- | --- | --- | --- | --- | --- | --- | --- |
| CCC/C(=C\c1cc(OC)c(OC)c(OC)c1)C(=O)N1CCC=C(N2CCOCC2)C1=O | > 100 µM | > 100 µM | > 100 µM | 52.5 µM | > 100 µM |  |  |  |  |  |  |  |  |
| COc1cc(/C=C(\C)C(=O)N2CCC=CC2=O)cc(OC)c1OC | 23.9 µM | 10.3 µM | 3.32 µM | 19.4 µM | 11.7 µM |  |  |  |  |  |  |  |  |
| CCC/C(=C\c1cc(OC)c(OC)c(OC)c1)C(=O)N1CCC=C(Cl)C1=O | 3.81 µM | 8.08 µM |  |  | 8.13 µM | 22.4 µM | 10.4 µM |  |  |  |  |  |  |
| COc1cc(/C=C/C(=O)N2CCC=CC2=O)cc(OC)c1OC [PIPLARTINE] | 22.9 µM | 6.04 µM | 5.86 µM | 35 µM | 8.46 µM | 69.5 µM | 26.8 µM |  |  |  |  |  |  |
| CCCC/C(=C\c1cc(OC)c(OC)c(OC)c1)C(=O)N1CCC=C(Cl)C1=O | 3.78 µM | 7.53 µM |  |  | 6.55 µM | 14.8 µM | 7.93 µM |  |  |  |  |  |  |
| COc1cc(/C=C(\C)C(=O)N2CCC=C(N3CCOCC3)C2=O)cc(OC)c1OC | > 100 µM | > 100 µM | > 100 µM | > 100 µM | > 100 µM |  |  |  |  |  |  |  |  |
| CC/C(=C\c1cc(OC)c(OC)c(OC)c1)C(=O)N1CCC=C(Cl)C1=O | 4.06 µM | 9.17 µM |  |  | 7.27 µM | 19 µM | 5.48 µM |  |  |  |  |  |  |
| COc1cc(/C=C/C(=O)N2CCC=C(Cl)C2=O)cc(OC)c1OC | 19.8 µM | 4.28 µM | 4.49 µM | 14.3 µM | 6.71 µM |  |  | 2 | 2 | 2 |  |  |  |
| COc1cc(/C=C/C(=O)N2CCC=C(Br)C2=O)cc(OC)c1OC | 4.79 µM | 7.12 µM |  |  | 2.73 µM | 8.09 µM | 20.7 µM |  |  |  |  |  |  |
| CC/C(=C\c1cc(OC)c(OC)c(OC)c1)C(=O)N1CCC=CC1=O | 17.9 µM | 12.3 µM | 3.16 µM | 13.5 µM | 23.7 µM |  |  |  |  |  |  |  |  |
| CC/C(=C\c1cc(OC)c(OC)c(OC)c1)C(=O)N1CCC=C(N2CCOCC2)C1=O | > 100 µM | > 100 µM | > 100 µM | > 100 µM | > 100 µM |  |  |  |  |  |  |  |  |
| COc1cc(/C=C(\C)C(=O)N2CCC=C(Br)C2=O)cc(OC)c1OC | 2.67 µM | 6.2 µM |  |  | 2.47 µM | 3.1 µM | 7.16 µM |  |  |  |  |  |  |
| COc1cc(/C=C(\C)C(=O)N2CCC=C(Cl)C2=O)cc(OC)c1OC | 3.94 µM | 9.85 µM |  |  | 6.07 µM | 16.7 µM | 19.6 µM |  |  |  | Active | 48.6% | Non-toxic |
| CCCC/C(=C\c1cc(OC)c(OC)c(OC)c1)C(=O)N1CCC=C(Br)C1=O | 2.56 µM | 2.59 µM |  |  | 2.44 µM | 14.8 µM | 9.21 µM |  |  |  |  |  |  |
| COc1cc(/C=C/C(=O)N2CCC=C(N3CCOCC3)C2=O)cc(OC)c1OC | > 100 µM | 47.2 µM | 52.6 µM | 56.1 µM | > 100 µM |  |  |  |  |  |  |  |  |
| CCC/C(=C\c1cc(OC)c(OC)c(OC)c1)C(=O)N1CCC=C(Br)C1=O | 2.63 µM | 2.14 µM |  |  | 2.36 µM | 5.54 µM | 5.02 µM |  |  |  |  |  |  |
| CC/C(=C\c1cc(OC)c(OC)c(OC)c1)C(=O)N1CCC=C(Br)C1=O | 2.18 µM | 3.02 µM |  |  | 2.12 µM | 8.12 µM | 7.94 µM |  |  |  |  |  |  |
